We go through two molecules from ChEMBL document CHEMBL1125882, “The agonist pharmacophore of the benzodiazepine receptor. Synthesis of a selective anticonvulsant/anxiolytic” (J Med Chem, 1991).

One may read the IC50 as the point on the concentration scale where inhibition reaches its midpoint. High values mean a need for much substance, low ones inhibition by little substance. In general, ED50 refers to the dose that gives a 50% effect, or the effect in half of the subjects. Read a high ED50 as a need for a large dose.

Test [1] has as its system Mus musculus. The test can be described thus: Effects on Diazepam-Induced Myorelaxation in mice was determined when administered along with compound 1 at 10 mg/kg. The test is classed as functional.
Test [2] concerns Mus musculus. Kind of test: Effects on Diazepam-Induced Myorelaxation in mice was determined when administered along with compound 1 at 20 mg/kg. It is filed as functional.
The species named for test [3] is Mus musculus. Kind of test: Effects on Diazepam-Induced Myorelaxation in mice was determined. The test is classed as functional.
In test [4] the target is GABA-A receptor; anion channel. Kind of test: Effect on [3H]flunitrazepam binding to Benzodiazepine receptor. It is filed as protein-complex assay, Rattus norvegicus.
For test [5], the system named is Mus musculus. The test can be described thus: Number of mice impaired to that of number of mice tested at 10 mg/kg; 0/10. It is filed as functional.
Test [6] deals with Mus musculus. Kind of test: Number of mice impaired to that of number of mice tested at 20 mg/kg; 0/10. It is filed as functional.
Test [7] has as its system Mus musculus. The test can be described thus: Tested for inhibition of pentylenetetrazole (PTZ = 80 mg/kg (ip)) induced seizures in mice at a dose of 0.5-40 mg/kg i.p. The following applies: route intraperitoneal. It is filed as functional. In short, it runs like this:
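Mice pretreated ip with drug (0.5-40 mg/kg); 15 min later pentylenetetrazole 80 mg/kg ip. Tonic and/or clonic seizures were scored over the next 15 min. 5-14 mice per dose point; ED50 taken from the dose-response curve.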

Test [8] relates to Mus musculus. Kind of test: Effects on Diazepam-Induced Myorelaxation in mice was determined at 10 mg/kg. It is filed as functional.
The test system of test [9] is Mus musculus. The test can be described thus: Effects on Diazepam-Induced Myorelaxation in mice was determined at 20 mg/kg. The test is classed as functional.

Take `CN1C(=O)CN=C(c2ccccc2)c2cc(Cl)ccc21` [DIAZEPAM]: the values for the Impaired in the test on Mus musculus [1], in the test with Mus musculus [2] and in the test filed under Mus musculus [3] were 50%, 0% and 100%, respectively.

The molecule `CCCOc1ccc2[nH]c3cnc(C(=O)OCC)c(COC)c3c2c1` yielded an IC50 in test [4] of 8 nM. Besides, the Activity in the test with Mus musculus [5] and in the test on Mus musculus [6] was 0 throughout. It took a dose of 1.6 mg/kg to reach the 50% effect level in the test on Mus musculus [7] (ED50). The Impaired in the test with Mus musculus [8] and with Mus musculus [9] was 0% throughout.
